According to ChEMBL document CHEMBL4325926, “Potent Antimalarial 2-Pyrazolyl Quinolone bc 1 (Qi) Inhibitors with Improved Drug-like Properties” (ACS Med Chem Lett, 2018):
Values after ≈ are worked out from the molar mass of the structure shown. Blank lines part the entries; values can stand above or below the molecule they belong to. Active and inactive are the calls of the source. No cut-off for these calls is given here.

Key:
[1] = tested on: HepG2; experiment: Cytotoxicity against human HepG2 cells after 24 hrs by MTT assay; type: cell-based; settings: HepG2, 24 h
[2] = tested on: Plasmodium falciparum; experiment: Antimalarial activity against chloroquine-sensitive Plasmodium falciparum 3D7 measured after 48 hrs by SYBR green1 dye based fluorescence assay; type: functional, organism-based; settings: 3D7, 48 h
[3] = Aqueous solubility of the compound in pH 7.4 phosphate buffered saline; type: physicochemical
In short: (§1)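 In vitro DMPK measurements performed by an external DMPK group. Aqueous solubility measured in pH 7.4 PBS buffer. Protein binding measured in human plasma.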

[4] = tested on: Plasmodium falciparum; experiment: Antimalarial activity against chloroquine-resistant Plasmodium falciparum TM90C2B harboring Y268S mutant measured after 48 hrs by SYBR green1 dye based fluorescence assay; type: functional, organism-based
[5] = Inhibition of recombinant Plasmodium falciparum NDH2 expressed in Escherichia coli using NADH as substrate
[6] = tested on: Plasmodium falciparum; experiment: Antimalarial activity against chloroquine-resistant Plasmodium falciparum W2 measured after 48 hrs by SYBR green1 dye based fluorescence assay; type: functional, organism-based; settings: W2, 48 h
[7] = Therapeutic index, ratio of IC50 for human HepG2 cells to IC50 for chloroquine-sensitive Plasmodium falciparum 3D7
[8] = tested on: Plasmodium falciparum; experiment: Antimalarial activity against Plasmodium falciparum TX13 expressing yeast dihydroorotate dehydrogenase at >1000 nM; type: functional, organism-based
[9] = Protein binding in human plasma; type: ADME, cell-free; settings: read-out: PPB; in short: as §1
[10] = Inhibition of Plasmodium falciparum cytochrome bc1 complex using cytochrome-c as substrate and decylubiquinol as donor by spectrophotometric method

IC50 [2]: 419 nM
SMILES: COc1ccc2c(=O)cc(-c3cnn(Cc4ccc(OC(F)(F)F)cc4)c3)[nH]c2c1

IC50 [2]: 54 nM
SMILES: Cc1c(-c2cnn(Cc3ccc(OC(F)(F)F)cc3)c2)[nH]c2ccc(F)cc2c1=O

IC50 [2]: 80 nM
SMILES: Cc1c(-c2cnn(Cc3ccc(OC(F)(F)F)cc3)c2)[nH]c2cc(F)ccc2c1=O

IC50 [2]: 74 nM
SMILES: O=c1cc(-c2cnn(Cc3ccc(OC(F)(F)F)cc3)c2)[nH]c2ccccc12

IC50 [2]: > 1000 nM
SMILES: Cc1c(-c2cnn(CCc3ccc(OC(F)(F)F)cc3)c2)[nH]c2ccccc2c1=O

solubility [3]: 0.2 µM (≈ 0.0827 µg/mL)
IC50 [2]: 88 nM
SMILES: CCc1c(-c2cnn(Cc3ccc(OC(F)(F)F)cc3)c2)[nH]c2ccccc2c1=O
IC50 [1]: 19300 nM
selectivity ratio [7]: 219

IC50 [2]: 89 nM
SMILES: CCOC(=O)c1c(-c2cnn(Cc3ccc(OC(F)(F)F)cc3)c2)[nH]c2ccccc2c1=O

IC50 [2]: 50 nM
SMILES: Cc1c(-c2cnn(Cc3ccc(OC(F)(F)F)cc3)c2)[nH]c2cc(Cl)ccc2c1=O

IC50 [2]: 299 nM
SMILES: CC(C)c1c(-c2cnn(Cc3ccc(OC(F)(F)F)cc3)c2)[nH]c2ccccc2c1=O

IC50 [2]: 810 nM
SMILES: Cc1c(-c2cnn(Cc3ccc(OC(F)(F)F)cc3)c2)[nH]c2cc(C(F)(F)F)ccc2c1=O

IC50 [2]: 110 nM
SMILES: Cc1c(-c2cnn(Cc3ccc(OC(F)(F)F)cc3)c2)[nH]c2ccc(Cl)cc2c1=O

Second part, the molecule before the results:

SMILES: C=C(C)[C@H]1Cc2c(ccc3c2O[C@@H]2COc4cc(OC)c(OC)cc4[C@@H]2C3=O)O1 [ROTENONE]
IC50 [1]: 1520 nM

SMILES: Cc1c(-c2ccc(-c3cnn(CCN4CCOCC4)c3)nc2)[nH]c2ccccc2c1=O
IC50 [2]: > 1000 nM

SMILES: Cc1c(-c2ccc(-c3cnn(CCN4CCOCC4)c3)cc2)[nH]c2ccccc2c1=O
IC50 [2]: > 1000 nM

SMILES: O=c1cc(-c2cnn(CCN3CCOCC3)c2)[nH]c2ccccc12
IC50 [2]: 690 nM

SMILES: COc1ccc2c(=O)c(Cl)c(-c3ccn(Cc4ccc(OC(F)(F)F)cc4)n3)[nH]c2c1
IC50 [2]: 376 nM

SMILES: Cc1c(-c2ccc(Cc3ccc(OC(F)(F)F)cc3)cc2)[nH]c2ccccc2c1=O
solubility [3]: 0.03 µM (≈ 0.0123 µg/mL)

SMILES: Cc1c(-c2ccn(Cc3ccc(OC(F)(F)F)cc3)n2)[nH]c2ccccc2c1=O
IC50 [1]: 21200 nM
IC50 [4]: 300 nM
solubility [3]: 0.4 µM (≈ 0.16 µg/mL)
IC50 [5]: 68 nM
IC50 [6]: 49 nM
selectivity ratio [7]: 79
IC50 [2]: 270 nM

SMILES: CC/C(=C(\c1ccccc1)c1ccc(OCCN(C)C)cc1)c1ccccc1 [TAMOXIFEN]
IC50 [1]: 12000 nM

SMILES: COc1ccc2c(=O)c(Cl)c(-c3cnn(Cc4ccc(OC(F)(F)F)cc4)c3)[nH]c2c1
IC50 [4]: 110 nM
IC50 [6]: 11 nM
IC50 [2]: 91 nM
Activity [8]: inactive

SMILES: O=c1c(Cl)c(-c2cnn(Cc3ccc(OC(F)(F)F)cc3)c2)[nH]c2ccccc12
IC50 [1]: 28400 nM
solubility [3]: 0.01 µM (≈ 0.0042 µg/mL)
IC50 [6]: 14 nM
selectivity ratio [7]: 171
fraction unbound [9]: < 0.001
IC50 [2]: 166 nM

SMILES: COc1ccc2c(=O)c(C)c(-c3cnn(Cc4ccc(OC(F)(F)F)cc4)c3)[nH]c2c1
IC50 [1]: 11000 nM
IC50 [4]: 500 nM
solubility [3]: 0.3 µM (≈ 0.129 µg/mL)
IC50 [5]: 1000 nM
IC50 [6]: 15 nM
IC50 [10]: 0.75 nM
selectivity ratio [7]: 333
IC50 [2]: 33 nM

SMILES: O=C1C(O)=C([C@H]2CC[C@H](c3ccc(Cl)cc3)CC2)C(=O)c2ccccc21 [ATOVAQUONE]
IC50 [5]: 10000 nM
IC50 [6]: 0.3 nM

SMILES: COc1ccc2c(=O)cc(-c3ccn(Cc4ccc(OC(F)(F)F)cc4)n3)[nH]c2c1
IC50 [2]: 541 nM

SMILES: O=c1cc(-c2cnn(Cc3ccc(F)cc3)c2)[nH]c2ccccc12
IC50 [2]: 160 nM

SMILES: Cc1c(-c2cnn(Cc3ccc(OC(F)(F)F)cc3)c2)[nH]c2ccccc2c1=O
IC50 [1]: 13000 nM
solubility [3]: 0.1 µM (≈ 0.0399 µg/mL)
IC50 [5]: 837 nM
IC50 [6]: 33 nM
selectivity ratio [7]: 130
IC50 [2]: 100 nM

SMILES: O=c1cc(-c2cnn(Cc3ccc(C(F)(F)F)nc3)c2)[nH]c2ccccc12
IC50 [2]: 580 nM
